Measured values published in ChEMBL document CHEMBL1909525, “Synthesis and anticonvulsant activity of novel 2,6-diketopiperazine derivatives. Part 1: perhydropyrrole[1,2-a]pyrazines” (Eur J Med Chem, 2011).
Active and inactive are the calls of the source. The rule behind the calls is not given here.

Tests used:
Mus musculus [1] = assay: Anticonvulsant activity in albino Carworth Farms No.1 mouse assessed as protection against electric-current for 3 secs-induced seizure at 100 mg/kg, ip after 2 hrs by 6Hz minimal clonic seizure test; format: functional, organism-based; set-up: dose 100 mg/kg
Summary of the method: (§1)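 6 Hz psychomotor seizure test in mice. Compound given i.p. as a suspension in 0.5% methylcellulose. Corneal stimulation at 32 mA, 0.2-ms monopolar rectangular pulses at 6 Hz for 3 s, from a constant-current device. Tests run 0.25–4 h after dosing. A mouse counted as protected if it resumed normal exploratory behaviour within 10 s; scored as protected/tested.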

Mus musculus [2] = assay: Neurotoxicity in albino Carworth Farms No.1 mouse assessed as motor impairment at 30 mg/kg, ip after 0.5 hrs by rotarod test; format: toxicity, organism-based; set-up: dose 30 mg/kg, route intraperitoneal; settings: in vivo
Summary of the method: (§2)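 Rotorod neurotoxicity in mice at 6 r.p.m. Compound given i.p. (30, 100, 300 mg/kg) in 0.5% methylcellulose; tested at 30 min and 4 h. Impairment is inability to keep equilibrium on the rod for a given time; scored as impaired/tested.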

Mus musculus [3] = assay: Neurotoxicity in albino Carworth Farms No.1 mouse assessed as motor impairment at 100 mg/kg, ip after 0.5 hrs by rotarod test; format: toxicity, organism-based; set-up: dose 100 mg/kg, route intraperitoneal; settings: in vivo; summary of the method: as §2
Mus musculus [4] = assay: Neurotoxicity in albino Carworth Farms No.1 mouse assessed as motor impairment at 300 mg/kg, ip after 0.5 hrs by rotarod test; format: toxicity, organism-based; set-up: dose 300 mg/kg, route intraperitoneal; settings: in vivo; summary of the method: as §2
Mus musculus [5] = assay: Anticonvulsant activity in albino Carworth Farms No.1 mouse assessed as protection against electric-current for 3 secs-induced seizure at 100 mg/kg, ip after 0.25 hrs by 6Hz minimal clonic seizure test; format: functional, organism-based; set-up: dose 100 mg/kg; summary of the method: as §1
Mus musculus [6] = assay: Anticonvulsant activity in albino Carworth Farms No.1 mouse assessed as protection against subcutaneous metrazol-induced seizure at 30 mg/kg, ip after 0.5 hrs; format: functional, organism-based; set-up: dose 30 mg/kg
Summary of the method: (§3)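 Mouse scMET test. Compound given i.p. (30, 100 or 300 mg/kg) in 0.5% methylcellulose. Pentylenetetrazole 85 mg/kg (CD97) given s.c. at 0.5 or 4 h, then mice observed for 30 min. Protection is absence of clonic spasms; scored as protected/tested.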

Mus musculus [7] = assay: Anticonvulsant activity in albino Carworth Farms No.1 mouse assessed as protection against subcutaneous metrazol-induced seizure at 30 mg/kg, ip after 4 hrs; format: functional, organism-based; set-up: dose 30 mg/kg; summary of the method: as §3
Mus musculus [8] = assay: Anticonvulsant activity in albino Carworth Farms No.1 mouse assessed as protection against subcutaneous metrazol-induced seizure at 100 mg/kg, ip after 0.5 hrs; format: functional, organism-based; set-up: dose 100 mg/kg; summary of the method: as §3
Mus musculus [9] = assay: Anticonvulsant activity in albino Carworth Farms No.1 mouse assessed as protection against subcutaneous metrazol-induced seizure at 100 mg/kg, ip after 4 hrs; format: functional, organism-based; set-up: dose 100 mg/kg; summary of the method: as §3
Mus musculus [10] = assay: Anticonvulsant activity in albino Carworth Farms No.1 mouse assessed as protection against subcutaneous metrazol-induced seizure at 300 mg/kg, ip after 0.5 hrs; format: functional, organism-based; set-up: dose 300 mg/kg; summary of the method: as §3
Mus musculus [11] = assay: Anticonvulsant activity in albino Carworth Farms No.1 mouse assessed as protection against subcutaneous metrazol-induced seizure at 300 mg/kg, ip after 4 hrs; format: functional, organism-based; set-up: dose 300 mg/kg; summary of the method: as §3
Mus musculus [12] = assay: Anticonvulsant activity in albino Carworth Farms No.1 mouse assessed as protection against electric-current for 3 secs-induced seizure at 100 mg/kg, ip after 4 hrs by 6Hz minimal clonic seizure test; format: functional, organism-based; set-up: dose 100 mg/kg; summary of the method: as §1
Mus musculus [13] = assay: Neurotoxicity in albino Carworth Farms No.1 mouse assessed as motor impairment at 100 mg/kg, ip after 0.25 hrs by rotarod test; format: toxicity, organism-based; set-up: dose 100 mg/kg, route intraperitoneal; settings: in vivo
Summary of the method: (§4)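 Rotorod neurotoxicity in mice (18–25 g) following i.p. dosing of a suspension in 0.5% methylcellulose in water, tested at intervals between 0.25 and 4 h. Impairment was scored as failure to keep equilibrium on a 6 r.p.m. rod, reported as number impaired/number tested.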

Mus musculus [14] = assay: Neurotoxicity in albino Carworth Farms No.1 mouse assessed as motor impairment at 100 mg/kg, ip after 2 hrs by rotarod test; format: toxicity, organism-based; set-up: dose 100 mg/kg, route intraperitoneal; settings: in vivo; summary of the method: as §4
Mus musculus [15] = assay: Neurotoxicity in albino Carworth Farms No.1 mouse assessed as motor impairment at 100 mg/kg, ip after 4 hrs by rotarod test; format: toxicity, organism-based; set-up: dose 100 mg/kg, route intraperitoneal; settings: in vivo; summary of the method: as §2
Mus musculus [16] = species: Mus musculus; assay: Protective index, ratio of TD50 for albino Carworth Farms No.1 mouse to ED50 for albino Carworth Farms No.1 mouse by 6Hz minimal clonic seizure test; format: functional
Summary of the method: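 Mouse 6 Hz (32 mA) quantification, compound given i.p. at the time of peak effect. Groups of at least eight mice at varied doses.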

Mus musculus [17] = assay: Anticonvulsant activity in ip dosed albino Carworth Farms No.1 mouse assessed as time needs to show peak effect for electric-current for 3 secs-induced seizure after 0.25 hrs by 6Hz minimal clonic seizure test; format: functional
Mus musculus [18] = assay: Neurotoxicity in albino Carworth Farms No.1 mouse assessed as motor impairment at 100 mg/kg, ip after 1 hr by rotarod test; format: toxicity, organism-based; set-up: dose 100 mg/kg, route intraperitoneal; settings: in vivo; summary of the method: as §4
Mus musculus [19] = assay: Anticonvulsant activity in albino Carworth Farms No.1 mouse assessed as protection against maximal electroshock-induced seizure at 30 mg/kg, ip after 0.5 hrs; format: functional, organism-based; set-up: dose 30 mg/kg
Summary of the method: (§5)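 Mouse MES test with compound given i.p. (30, 100 or 300 mg/kg) in 0.5% methylcellulose; tested at 0.5 and 4 h. Corneal stimulus of 50 mA at 60 Hz for 0.2 s, electrodes primed with 0.5% butacaine in 0.9% NaCl. Protection is abolition of hindlimb tonic extension; scored as protected/tested.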

Mus musculus [20] = assay: Anticonvulsant activity in albino Carworth Farms No.1 mouse assessed as protection against maximal electroshock-induced seizure at 30 mg/kg, ip after 4 hrs; format: functional, organism-based; set-up: dose 30 mg/kg; summary of the method: as §5
Mus musculus [21] = assay: Anticonvulsant activity in albino Carworth Farms No.1 mouse assessed as protection against maximal electroshock-induced seizure at 100 mg/kg, ip after 0.5 hrs; format: functional, organism-based; set-up: dose 100 mg/kg; summary of the method: as §5
Mus musculus [22] = assay: Anticonvulsant activity in albino Carworth Farms No.1 mouse assessed as protection against maximal electroshock-induced seizure at 100 mg/kg, ip after 4 hrs; format: functional, organism-based; set-up: dose 100 mg/kg; summary of the method: as §5
Mus musculus [23] = assay: Anticonvulsant activity in albino Carworth Farms No.1 mouse assessed as protection against maximal electroshock-induced seizure at 300 mg/kg, ip after 0.5 hrs; format: functional, organism-based; set-up: dose 300 mg/kg; summary of the method: as §5
Mus musculus [24] = assay: Anticonvulsant activity in albino Carworth Farms No.1 mouse assessed as protection against maximal electroshock-induced seizure at 300 mg/kg, ip after 4 hrs; format: functional, organism-based; set-up: dose 300 mg/kg; summary of the method: as §5
Mus musculus [25] = assay: Anticonvulsant activity in albino Carworth Farms No.1 mouse assessed as protection against electric-current for 3 secs-induced seizure at 100 mg/kg, ip after 1 hr by 6Hz minimal clonic seizure test; format: functional, organism-based; set-up: dose 100 mg/kg; summary of the method: as §1
Mus musculus [26] = assay: Neurotoxicity in albino Carworth Farms No.1 mouse assessed as motor impairment at 30 mg/kg, ip after 4 hrs by rotarod test; format: toxicity, organism-based; set-up: dose 30 mg/kg, route intraperitoneal; settings: in vivo; summary of the method: as §2
Mus musculus [27] = assay: Neurotoxicity in albino Carworth Farms No.1 mouse assessed as motor impairment at 300 mg/kg, ip after 4 hrs by rotarod test; format: toxicity, organism-based; set-up: dose 300 mg/kg, route intraperitoneal; settings: in vivo; summary of the method: as §2
Mus musculus [28] = assay: Toxicity in albino Carworth Farms No.1 mouse assessed as death following tonic extension at 300 mg/kg, ip after 0.5 hrs by rotarod test; format: organism-based; set-up: dose 300 mg/kg, route intraperitoneal; settings: in vivo
Summary of the method: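 Mice (18–25 g) were given 30, 100 or 300 mg/kg i.p. in 0.5% (v/v) aqueous methylcellulose. Neurotoxicity was checked on a 6 r.p.m. rotorod 30 min and 4 h after dosing and scored as inability to keep equilibrium. Death following tonic extension and sedation were recorded as observations (number of animals/number tested).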

Mus musculus [29] = assay: Toxicity in albino Carworth Farms No.1 mouse subcutaneous metrazol-induced seizure model assessed as myoclonic jerk at 300 mg/kg, ip after 0.5 hrs; format: organism-based; set-up: dose 300 mg/kg; settings: in vivo, sc

SMILES | Activity (Mus musculus [2]) | Activity (Mus musculus [3]) | Activity (Mus musculus [4]) | Activity (Mus musculus [6]) | Activity (Mus musculus [7]) | Activity (Mus musculus [8]) | Activity (Mus musculus [9]) | Activity (Mus musculus [10]) | Activity (Mus musculus [11]) | Activity (Mus musculus [19]) | Activity (Mus musculus [20]) | Activity (Mus musculus [21]) | Activity (Mus musculus [22]) | Activity (Mus musculus [23]) | Activity (Mus musculus [24]) | Activity (Mus musculus [26]) | Activity (Mus musculus [27]) | other results
O=C1NC(=O)[C@@H](c2ccccc2)N2CCC[C@@H]12 | Non-toxic | Non-toxic | Non-toxic | inactive | inactive | inactive | inactive | inactive | inactive | inactive | inactive | inactive | inactive | inactive | inactive | Non-toxic | Non-toxic | Activity (Mus musculus [1]): inactive; Activity (Mus musculus [5]): inactive; Activity (Mus musculus [12]): inactive; Activity (Mus musculus [13]): Non-toxic; Activity (Mus musculus [14]): Non-toxic; Activity (Mus musculus [15]): Non-toxic; Ratio TD50/ED50 (Mus musculus [16]): 12.2; Time (Mus musculus [17]): 0.25 h; Activity (Mus musculus [18]): Non-toxic; Activity (Mus musculus [25]): inactive
Cl.O=C1CN2CCC[C@H]2C(=O)N1CCc1ccccc1 | Non-toxic | Non-toxic | Toxic | inactive | inactive | inactive | inactive | Active | inactive | inactive | inactive | inactive | inactive | Active | Active | Non-toxic | Non-toxic | Activity (Mus musculus [28]): Toxic; Activity (Mus musculus [29]): Toxic
